The values that follow come from ChEMBL document CHEMBL1139577, “Discovery of 3-OH-3-methylpipecolic hydroxamates: potent orally active inhibitors of aggrecanase and MMP-13” (Bioorg Med Chem Lett, 2005).

Data set [1] is described as follows: Inhibitory concentration against aggrecanase from porcine chondrocytes using [35S]-sulfate (5 mCi/ml) as radioligand and adding IL-1alpha (5 ng/ml) incubated for 10h. The arrangement: species or system Sus scrofa. A digest of the protocol:
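Cell-based assay in porcine chondrocytes. Glycosaminoglycan chains were labelled by including [³⁵S]sulfate (5 mCi/ml) in the culture medium, and unincorporated label was washed out before aggrecan degradation was assessed.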

For data set [2], the target named is Disintegrin and metalloproteinase domain-containing protein 17 (Rattus norvegicus, UniProt Q9Z1K9). Briefly: Inhibitory concentration against rat TACE.
The target of a further data set is T1, Interstitial collagenase (Homo sapiens, UniProt P03956).
T1 sequence (P03956 whole entry): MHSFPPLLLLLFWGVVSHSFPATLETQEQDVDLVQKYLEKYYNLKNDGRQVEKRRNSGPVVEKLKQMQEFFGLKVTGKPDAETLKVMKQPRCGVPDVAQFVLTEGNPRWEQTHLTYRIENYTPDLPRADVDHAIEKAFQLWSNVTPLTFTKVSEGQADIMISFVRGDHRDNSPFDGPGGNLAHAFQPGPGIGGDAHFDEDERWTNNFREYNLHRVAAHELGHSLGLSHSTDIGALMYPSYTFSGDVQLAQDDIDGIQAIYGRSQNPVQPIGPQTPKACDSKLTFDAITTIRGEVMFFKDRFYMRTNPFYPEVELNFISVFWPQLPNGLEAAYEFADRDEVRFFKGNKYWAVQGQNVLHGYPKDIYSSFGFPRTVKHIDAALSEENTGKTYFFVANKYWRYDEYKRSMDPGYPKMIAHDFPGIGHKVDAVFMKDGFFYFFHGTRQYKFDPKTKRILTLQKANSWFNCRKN
The data set can be described thus: Inhibitory concentration against MMP-1.

A short description of data set [3]: Inhibitory concentration against MMP-13.
Data set [4] is described as follows: Half life in rat. In kind it is ADME. The following applies: in vivo. A digest of the protocol: (§1)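 Male Sprague–Dawley rats with jugular vein catheters got an iv bolus of 5 mg/kg in glycerol formal. Jugular blood was drawn at 5, 15 and 30 min and at 1, 2, 4, 6, 8 and 24 h. Plasma was diluted with an equal volume of water, extracted with MTBE and assayed by LC–MS/MS. Parameters were derived by non-compartmental analysis.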

Data set [5] can be described thus: Half life in dog. It counts as ADME, Canis lupus familiaris. The following applies: in vivo.
Data set [6] is described as follows: Clearance in dog. In kind it is ADME, organism-based, Canis lupus familiaris. The following applies: plasma, read-out: Clp.
Data set [7] is described as follows: Clearance in rat. It counts as ADME, organism-based. The following applies: plasma, read-out: Clp. An outline of the steps:
as §1

In data set [8] the target is T2, A disintegrin and metalloproteinase with thrombospondin motifs 4 (Homo sapiens) (UniProt O75173).
T2 sequence (whole entry): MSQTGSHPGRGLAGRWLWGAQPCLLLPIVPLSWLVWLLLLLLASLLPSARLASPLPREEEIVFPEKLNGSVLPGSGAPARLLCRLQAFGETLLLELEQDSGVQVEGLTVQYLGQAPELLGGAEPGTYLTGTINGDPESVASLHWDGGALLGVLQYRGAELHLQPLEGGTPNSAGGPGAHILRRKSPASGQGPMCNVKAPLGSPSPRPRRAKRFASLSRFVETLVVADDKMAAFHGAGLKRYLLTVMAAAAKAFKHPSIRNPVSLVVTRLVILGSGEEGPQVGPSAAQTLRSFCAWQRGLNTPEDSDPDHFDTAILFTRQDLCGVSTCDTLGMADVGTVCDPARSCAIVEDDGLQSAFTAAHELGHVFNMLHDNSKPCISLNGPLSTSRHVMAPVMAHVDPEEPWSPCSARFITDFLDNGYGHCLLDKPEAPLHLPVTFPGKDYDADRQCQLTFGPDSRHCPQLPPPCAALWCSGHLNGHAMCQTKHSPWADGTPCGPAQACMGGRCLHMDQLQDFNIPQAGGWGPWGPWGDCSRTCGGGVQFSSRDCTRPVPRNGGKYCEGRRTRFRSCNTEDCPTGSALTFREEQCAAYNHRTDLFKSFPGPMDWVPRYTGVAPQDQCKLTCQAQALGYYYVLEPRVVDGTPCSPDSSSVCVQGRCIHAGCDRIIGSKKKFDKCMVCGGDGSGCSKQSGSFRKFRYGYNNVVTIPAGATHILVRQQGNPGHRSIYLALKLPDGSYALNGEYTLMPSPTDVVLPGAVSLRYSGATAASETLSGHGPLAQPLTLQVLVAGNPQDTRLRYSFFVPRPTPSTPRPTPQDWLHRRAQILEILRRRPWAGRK
The data set can be described thus: Inhibitory concentration at 500 nM against aggrecanase from porcine chondrocytes using [35S]-sulfate (5 mCi/ml) as radioligand and adding IL-1alpha (5 ng/ml) incubated for 10h. The following applies: Sus scrofa, target entry is the homologue from another species.

Data set [9] deals with 72 kDa type IV collagenase (Homo sapiens, UniProt P08253). The data set can be described thus: Inhibitory concentration against MMP-2.
For another data set, the target named is Stromelysin-1 (Homo sapiens, UniProt P08254). Briefly: Inhibitory concentration against MMP-3.
Another data set addresses Neutrophil collagenase (Homo sapiens, UniProt P22894). Briefly: Inhibitory concentration against MMP-8.
For data set [10], the target named is Matrix metalloproteinase-9 (Homo sapiens, UniProt P14780). The data set can be described thus: Inhibitory concentration against MMP-9.
The target in data set [11] is Matrix metalloproteinase-14 (Homo sapiens, UniProt P50281). The data set can be described thus: Inhibitory concentration against MMP-14.
For data set [12], the system named is Cricetinae gen. sp. The data set can be described thus: Potent inhibition of IL-1 induced aggrecan degradation in hamster. It counts as functional, Cricetulus griseus.
For data set [13], the species on record is Bos taurus. The data set can be described thus: Inhibition of IL-1 induced collagen degradation in bovine nasal cartilage explants. In kind it is functional.
Data set [14] relates to Cricetinae gen. sp. Briefly: Potent inhibition of MMP-13 induced collagen degradation in hamster knee joints. In kind it is functional, Cricetulus griseus. The following applies: Knee joint.
A further data set concerns Cell line. The data set can be described thus: Inhibition of IL-1 induced aggrecan degradation in human osteoarthritic cartilage. In kind it is functional, cell-based. The following applies: Cartilage tissue. A digest of the protocol: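 Articular cartilage came from total knee replacement and was cut into 1 × 2 mm pieces. These were cultured in DMEM with 0.5% fetal bovine serum and stimulated with IL-1α (50 ng/ml) plus oncostatin M (50 ng/ml). After 48 h, released GAG in the medium was measured by DMMB; n = 2.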

The species entered for data set [15] is Bos taurus. Briefly: Inhibition of IL-1 induced aggrecan degradation in bovine nasal cartilage explants. It counts as functional. An outline of the steps:
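Bovine nasal cartilage plugs (4 mm diameter and length) were cultured in serum-free DMEM with IL-1α plus inhibitor. After 48 h, samples were analysed for GAG content by the DMMB assay.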

Disintegrin and metalloproteinase domain-containing protein 17, sequence (Q9Z1K9 whole entry, the tested form may be a part): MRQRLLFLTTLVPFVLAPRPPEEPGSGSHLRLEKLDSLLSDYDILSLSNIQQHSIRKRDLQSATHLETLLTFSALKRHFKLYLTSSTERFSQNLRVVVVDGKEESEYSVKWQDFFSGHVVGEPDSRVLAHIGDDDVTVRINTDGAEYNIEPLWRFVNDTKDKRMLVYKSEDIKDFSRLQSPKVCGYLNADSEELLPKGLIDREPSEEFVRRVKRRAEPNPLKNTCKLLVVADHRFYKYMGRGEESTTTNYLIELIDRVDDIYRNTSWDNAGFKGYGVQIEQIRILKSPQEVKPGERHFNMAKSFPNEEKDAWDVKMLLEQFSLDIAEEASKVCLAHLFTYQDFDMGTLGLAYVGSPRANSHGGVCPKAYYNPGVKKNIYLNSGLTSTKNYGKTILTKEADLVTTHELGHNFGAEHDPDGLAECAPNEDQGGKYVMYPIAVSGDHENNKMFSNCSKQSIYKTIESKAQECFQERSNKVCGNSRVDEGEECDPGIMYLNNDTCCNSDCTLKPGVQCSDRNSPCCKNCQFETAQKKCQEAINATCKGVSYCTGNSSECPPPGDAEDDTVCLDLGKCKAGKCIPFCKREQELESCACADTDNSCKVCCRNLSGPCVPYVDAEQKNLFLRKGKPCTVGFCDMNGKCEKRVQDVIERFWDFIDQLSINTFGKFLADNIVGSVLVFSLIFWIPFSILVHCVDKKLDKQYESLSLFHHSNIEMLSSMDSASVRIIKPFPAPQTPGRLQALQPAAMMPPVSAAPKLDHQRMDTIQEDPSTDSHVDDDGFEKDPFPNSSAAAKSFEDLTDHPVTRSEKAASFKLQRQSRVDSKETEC
Matrix metalloproteinase-9, sequence (P14780 whole entry): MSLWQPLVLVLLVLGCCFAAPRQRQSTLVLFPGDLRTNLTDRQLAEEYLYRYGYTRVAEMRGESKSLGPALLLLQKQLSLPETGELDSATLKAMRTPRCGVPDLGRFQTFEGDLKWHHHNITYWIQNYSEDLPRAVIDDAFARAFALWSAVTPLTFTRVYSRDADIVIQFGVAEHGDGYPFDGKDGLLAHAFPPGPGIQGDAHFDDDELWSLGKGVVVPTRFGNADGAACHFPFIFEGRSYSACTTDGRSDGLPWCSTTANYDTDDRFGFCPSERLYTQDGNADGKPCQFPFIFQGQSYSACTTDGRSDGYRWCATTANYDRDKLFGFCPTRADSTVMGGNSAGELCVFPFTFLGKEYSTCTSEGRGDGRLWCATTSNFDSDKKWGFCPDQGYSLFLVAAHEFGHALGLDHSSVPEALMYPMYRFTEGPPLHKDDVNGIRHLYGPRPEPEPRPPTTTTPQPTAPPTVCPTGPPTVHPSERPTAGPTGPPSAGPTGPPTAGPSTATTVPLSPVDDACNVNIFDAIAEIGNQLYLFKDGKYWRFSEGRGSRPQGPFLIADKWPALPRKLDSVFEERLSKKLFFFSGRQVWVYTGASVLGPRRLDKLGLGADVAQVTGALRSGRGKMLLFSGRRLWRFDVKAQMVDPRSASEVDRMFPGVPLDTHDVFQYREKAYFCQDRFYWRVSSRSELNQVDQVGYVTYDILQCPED
Neutrophil collagenase, sequence (P22894 whole entry): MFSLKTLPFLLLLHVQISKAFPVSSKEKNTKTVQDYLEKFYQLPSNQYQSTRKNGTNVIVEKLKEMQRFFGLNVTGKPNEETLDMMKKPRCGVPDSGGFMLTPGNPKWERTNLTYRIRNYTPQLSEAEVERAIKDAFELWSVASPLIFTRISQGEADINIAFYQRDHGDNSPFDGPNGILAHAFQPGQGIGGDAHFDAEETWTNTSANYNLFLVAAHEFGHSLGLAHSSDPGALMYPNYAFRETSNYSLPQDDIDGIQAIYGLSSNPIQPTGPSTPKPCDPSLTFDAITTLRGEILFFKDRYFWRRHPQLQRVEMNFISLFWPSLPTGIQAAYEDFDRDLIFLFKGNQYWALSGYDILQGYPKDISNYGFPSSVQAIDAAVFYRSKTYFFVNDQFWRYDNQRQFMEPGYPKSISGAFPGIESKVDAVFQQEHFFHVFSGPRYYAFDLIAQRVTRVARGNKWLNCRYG
72 kDa type IV collagenase, sequence (P08253 whole entry): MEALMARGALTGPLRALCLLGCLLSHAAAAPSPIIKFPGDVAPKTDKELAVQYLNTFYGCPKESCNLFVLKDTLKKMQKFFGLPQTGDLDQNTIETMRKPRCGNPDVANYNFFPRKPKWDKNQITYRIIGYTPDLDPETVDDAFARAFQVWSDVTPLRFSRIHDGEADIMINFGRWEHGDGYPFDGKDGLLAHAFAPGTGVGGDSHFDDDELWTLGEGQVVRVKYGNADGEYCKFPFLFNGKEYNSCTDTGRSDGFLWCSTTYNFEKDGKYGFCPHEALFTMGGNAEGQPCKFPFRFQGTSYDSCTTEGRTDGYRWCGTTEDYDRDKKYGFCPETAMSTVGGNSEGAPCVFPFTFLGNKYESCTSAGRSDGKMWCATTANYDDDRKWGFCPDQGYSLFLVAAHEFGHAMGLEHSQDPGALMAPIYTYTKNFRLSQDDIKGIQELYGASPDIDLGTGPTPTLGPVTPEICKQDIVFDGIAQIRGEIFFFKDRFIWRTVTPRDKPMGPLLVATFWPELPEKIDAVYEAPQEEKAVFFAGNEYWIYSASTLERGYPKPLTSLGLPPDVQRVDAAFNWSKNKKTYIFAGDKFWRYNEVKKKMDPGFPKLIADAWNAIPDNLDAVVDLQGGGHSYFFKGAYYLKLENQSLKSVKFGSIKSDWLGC
Stromelysin-1, sequence (P08254 whole entry): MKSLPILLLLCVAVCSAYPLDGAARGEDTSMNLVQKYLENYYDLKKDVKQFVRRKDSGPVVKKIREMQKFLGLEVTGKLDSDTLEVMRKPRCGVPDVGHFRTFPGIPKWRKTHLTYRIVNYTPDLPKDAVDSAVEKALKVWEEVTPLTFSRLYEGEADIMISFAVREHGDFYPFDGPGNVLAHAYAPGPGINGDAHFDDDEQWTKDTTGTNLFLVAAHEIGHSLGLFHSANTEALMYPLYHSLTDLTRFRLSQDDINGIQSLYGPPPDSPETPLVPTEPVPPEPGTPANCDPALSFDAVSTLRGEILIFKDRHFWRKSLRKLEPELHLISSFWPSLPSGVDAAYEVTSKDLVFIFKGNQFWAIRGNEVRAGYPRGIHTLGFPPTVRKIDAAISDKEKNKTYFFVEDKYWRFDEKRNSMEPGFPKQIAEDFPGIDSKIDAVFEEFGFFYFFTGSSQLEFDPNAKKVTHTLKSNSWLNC

For `C[C@]1(O)CCCN(S(=O)(=O)c2ccc(OCc3ccc(F)cc3)cc2)[C@H]1C(=O)NO`, the IC50 (as a rule, the concentration at which inhibition is half-maximal) was > 1000 nM in data set [1], 11 nM in data set [2], 1100 nM at Interstitial collagenase and 6.5 nM in data set [3].
For `C[C@@]1(O)CCCN(S(=O)(=O)c2ccc(OCc3ccc(F)cc3)cc2)[C@H]1C(=O)NO` (stereo in doubt; 11) the same measures were 120 nM, 14 nM, 420 nM and 3.7 nM.
For `Cc1c(F)cccc1COc1ccc(S(=O)(=O)N2CCC[C@@](C)(O)[C@@H]2C(=O)NO)cc1` the same measures were 11 nM, 10 nM, 1300 nM and 3.2 nM.
As to `C[C@@]1(O)CCCN(S(=O)(=O)c2ccc(OCc3cccc(F)c3)cc2)[C@H]1C(=O)NO`, the IC50 is 85 nM in data set [1], 340 nM at Interstitial collagenase and 1.5 nM in [3].
For `Cc1ccccc1COc1ccc(S(=O)(=O)N2CCC[C@@](C)(O)[C@@H]2C(=O)NO)cc1` the same measures were 6.9 nM, 310 nM and 0.65 nM.
In the case of `C[C@@]1(O)CCCN(S(=O)(=O)c2ccc(OCc3cccc4cccnc34)cc2)[C@H]1C(=O)NO`, the IC50 was 19 nM in data set [1], 120 nM at Interstitial collagenase and 4.1 nM in [3].
Take `CC1(C)C[C@@H](O)CN(S(=O)(=O)c2ccc(OCc3ccc(Cl)cc3Cl)cc2)[C@H]1C(=O)NO`: the half-life in data set [4] and in data set [5] was 2 h each time. Besides, the clearance in [6] worked out at 25 mL/min/kg; in [7] it was 44 mL/min/kg.
For `C[C@@]1(O)CCCN(S(=O)(=O)c2ccc(OCc3ccc(F)cc3)cc2)[C@H]1C(=O)NO` (stereo in doubt; 17), the figures for the concentration for half-maximal inhibition (IC50) (in data set [2]; against Interstitial collagenase) were 14 nM and 420 nM, respectively.
As for `C[C@@]1(O)CCCN(S(=O)(=O)c2ccc(OCc3cnccn3)cc2)[C@H]1C(=O)NO`, the IC50 at Interstitial collagenase was found to be 1600 nM; in data set [3] it was 7.4 nM. In addition, the inhibition (usually how much of the control response was suppressed) in data set [8] amounted to 8%.
With `C[C@@]1(O)CCCN(S(=O)(=O)c2ccc(OCc3ccccc3F)cc2)[C@H]1C(=O)NO`, the IC50 in [1] worked out at 14 nM; against Interstitial collagenase, 180 nM; in data set [3], 0.49 nM.
`CC[C@]1(O)CCCN(S(=O)(=O)c2ccc(OCc3ccc(F)cc3)cc2)[C@H]1C(=O)NO`: the IC50 was found to be 490 nM in [1], 1.7 nM in [2], 1100 nM on Interstitial collagenase and 3.6 nM in [3].
Take `C[C@@]1(O)CCCN(S(=O)(=O)c2ccc(OCc3ccc(F)cc3Cl)cc2)[C@H]1C(=O)NO`: the half-life (in general, how long it takes for the measured level to halve) in data set [4] is 2 h; in data set [5], 4.6 h. In addition, the half-maximal inhibitory concentration (IC50) was 1.5 nM in data set [1]; 310 nM against Interstitial collagenase; 4 nM in [9]; 5 nM at Stromelysin-1; 1 nM against Neutrophil collagenase; 11 nM in data set [10]. For the same compound, the 50% inhibitory concentration (IC50) worked out at 0.9 nM in data set [3]; 83 nM in [11]; 100 nM in the data set filed under Bos taurus [13]; 6 nM with Cell line; 10.3 nM in the data set filed under Bos taurus [15]. Also, the ED50 – broadly, the midpoint of the dose-response relation – in the data set on Cricetinae gen. sp. [12] was 4.6 mg/kg; in the data set on Cricetinae gen. sp. [14], 13 mg/kg. Besides, the figures for the clearance in data set [6] and in [7] were 11 mL/min/kg and 13 mL/min/kg, respectively.
On to `C[C@@]1(O)CCCN(S(=O)(=O)c2ccc(OCc3ccncc3)cc2)[C@H]1C(=O)NO`, for which the IC50 against Interstitial collagenase was 190 nM; in data set [3], 2 nM. The inhibition in [8] was determined as 8.1%.
On to `C[C@@]1(O)CCCN(S(=O)(=O)c2ccc(OCc3ccnc(Cl)c3)cc2)[C@H]1C(=O)NO`, for which the IC50 in data set [1] came to 15 nM; against Interstitial collagenase, 520 nM; in data set [3], 0.43 nM.
As for `C[C@@]1(O)CCCN(S(=O)(=O)c2ccc(OCc3ccccc3Cl)cc2)[C@H]1C(=O)NO`, the figures for the half-maximal inhibitory concentration (IC50) in data set [1] and in data set [3] were 3.7 nM and 1 nM, respectively.
For `Cc1ncccc1COc1ccc(S(=O)(=O)N2CCC[C@@](C)(O)[C@@H]2C(=O)NO)cc1`, the figures for the IC50 (in data set [1]; on Interstitial collagenase; in data set [3]) were 51 nM, 1600 nM and 1.5 nM, respectively.
As to `CCCC[C@]1(O)CCCN(S(=O)(=O)c2ccc(OCc3ccc(F)cc3)cc2)[C@H]1C(=O)NO`, the IC50 in [1] came out at 2000 nM; in data set [2], 23 nM; at Interstitial collagenase it was 2900 nM; in data set [3], 4.9 nM.
Turning to `Cc1cc(F)ccc1COc1ccc(S(=O)(=O)N2CCC[C@@](C)(O)[C@@H]2C(=O)NO)cc1`, the IC50 in data set [1] was determined as 4.7 nM; in data set [2], 15 nM; in [3], 2.9 nM.
As for `C[C@@]1(O)CCCN(S(=O)(=O)c2ccc(OCc3ccc(Cl)cc3F)cc2)[C@H]1C(=O)NO`, the IC50 in data set [1] was found to be 7.9 nM; on Interstitial collagenase, 120 nM; in data set [3] it was 0.87 nM.
In the case of `Cc1ccc(F)cc1COc1ccc(S(=O)(=O)N2CCC[C@@](C)(O)[C@@H]2C(=O)NO)cc1`, the IC50 in [1] stood at 15 nM; in data set [3] it was 2.5 nM.
As to `CC[C@@]1(O)CCCN(S(=O)(=O)c2ccc(OCc3ccc(F)cc3)cc2)[C@H]1C(=O)NO`, the IC50 in data set [1] was determined as 500 nM; in data set [2] it was 18 nM; at Interstitial collagenase, 500 nM; in data set [3] it was 1.6 nM.
On to `COc1ccccc1COc1ccc(S(=O)(=O)N2CCC[C@@](C)(O)[C@@H]2C(=O)NO)cc1`, for which the half-inhibitory concentration (IC50) on Interstitial collagenase came out at 2600 nM; in data set [3], 18 nM. This compound registered an inhibition in [8] of 73%.
Regarding `C[C@@]1(O)CCCN(S(=O)(=O)c2ccc(OCc3ccccc3C#N)cc2)[C@H]1C(=O)NO`, the values for the IC50 (at Interstitial collagenase; in data set [3]) were 2700 nM and 9.7 nM, respectively. In addition, the inhibition in data set [8] amounted to 55%.
Take `C[C@@]1(O)CCCN(S(=O)(=O)c2ccc(OCc3cccc4ccncc34)cc2)[C@H]1C(=O)NO`: the IC50 in data set [1] turned out to be 17 nM; on Interstitial collagenase, 7800 nM; in [3] it was 18 nM.
The matching figures for `C[C@@]1(O)CCCN(S(=O)(=O)c2ccc(OCc3cccc(Cl)c3)cc2)[C@H]1C(=O)NO`: 78 nM, 860 nM and 2.5 nM.
